Reference: PMC7024744 (Journal of Pesticide Science, 2020)

Legend:
[1] = target: porcine SDH (Sus scrofa, UniProt A5GZW8+D0VWV4+Q007T0+Q0QF01); experiment: SDH enzymatic inhibition assay; type: biochemical, swine
How it was run: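 Porcine SDH quantified by double-antibody sandwich ELISA. Plates were coated with purified porcine SDH antibody, then monoclonal antibody and HRP-labelled SDH antibody were added. After washing, TMB substrate was added, followed by acid. OD was read at 450 nm. SDH activity concentration was taken from a standard curve of standard-substance concentration against OD and corrected for sample dilution.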

[2] = tested on: B. cinerea; experiment: fungicidal activity in vitro, mycelium growth rate method; type: cell-based; conditions: Botrytis cinerea, read-out: Antifungal activity in vitro, inhibition, B. cinerea
How it was run: (§1)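 Mycelium growth rate method. Test compounds were dissolved in acetone as a 100 mg/L stock and tested at 50 mg/L. Boscalid served as positive control and acetone as negative control. Plates were incubated at 25°C. Inhibition (%) was calculated from the average mycelial diameter (mm) with compound versus the negative-control diameter.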

[3] = tested on: V. mali; experiment: as above; type: cell-based; conditions: Cytospora mali, read-out: Antifungal activity in vitro, inhibition, V. mali
How it was run: as §1

porcine SDH, sequence (Q0QF01 43-664): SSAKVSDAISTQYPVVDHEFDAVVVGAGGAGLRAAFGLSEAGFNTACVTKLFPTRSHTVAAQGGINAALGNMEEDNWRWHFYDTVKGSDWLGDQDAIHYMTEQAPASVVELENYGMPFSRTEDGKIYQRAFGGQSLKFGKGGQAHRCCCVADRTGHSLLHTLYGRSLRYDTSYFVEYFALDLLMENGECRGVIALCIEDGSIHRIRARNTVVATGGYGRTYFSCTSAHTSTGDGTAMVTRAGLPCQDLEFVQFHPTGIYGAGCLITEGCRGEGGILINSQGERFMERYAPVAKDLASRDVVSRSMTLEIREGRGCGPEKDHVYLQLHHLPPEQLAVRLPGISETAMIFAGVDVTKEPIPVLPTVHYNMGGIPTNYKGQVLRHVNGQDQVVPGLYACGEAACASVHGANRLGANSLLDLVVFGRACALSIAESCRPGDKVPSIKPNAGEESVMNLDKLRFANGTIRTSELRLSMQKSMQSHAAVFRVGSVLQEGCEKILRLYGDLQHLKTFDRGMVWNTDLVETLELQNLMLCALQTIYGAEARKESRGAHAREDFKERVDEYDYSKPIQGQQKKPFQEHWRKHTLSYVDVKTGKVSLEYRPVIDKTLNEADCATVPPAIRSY
porcine SDH, sequence (Q007T0 29-280): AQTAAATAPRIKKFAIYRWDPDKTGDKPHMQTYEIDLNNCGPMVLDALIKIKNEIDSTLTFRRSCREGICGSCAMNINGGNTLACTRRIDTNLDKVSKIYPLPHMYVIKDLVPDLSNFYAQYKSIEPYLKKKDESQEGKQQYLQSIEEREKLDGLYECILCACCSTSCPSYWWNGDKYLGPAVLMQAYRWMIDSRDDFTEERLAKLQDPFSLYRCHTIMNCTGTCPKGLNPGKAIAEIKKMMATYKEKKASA
porcine SDH, sequence (D0VWV4 30-169): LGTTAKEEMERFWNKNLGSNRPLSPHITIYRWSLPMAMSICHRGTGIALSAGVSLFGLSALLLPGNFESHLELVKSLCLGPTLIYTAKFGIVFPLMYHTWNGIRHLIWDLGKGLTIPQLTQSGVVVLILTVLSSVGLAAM
porcine SDH, sequence (A5GZW8 37-159): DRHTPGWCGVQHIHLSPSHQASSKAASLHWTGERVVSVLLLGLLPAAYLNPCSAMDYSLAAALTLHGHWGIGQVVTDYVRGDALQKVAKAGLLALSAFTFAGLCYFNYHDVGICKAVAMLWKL

Q: For `O=C(Nc1ccccc1-c1ccc(Cl)cc1)c1cccnc1Cl` [Boscalid], which IC50 [1] is on record?
A: 1670 nM

Q: And the inhibition at 0.5 µM ([1]; read-out: SDH enzymatic inhibition, Inhibition (%) 0.5 µM)?
A: 21.6%

Q: And the inhibition at 1 µM ([1]; read-out: SDH enzymatic inhibition, Inhibition (%) 1 µM)?
A: 43.3%

Q: And the inhibition at 2 µM ([1]; read-out: SDH enzymatic inhibition, Inhibition (%) 2 µM)?
A: 53.6%

Q: And the inhibition at 8 µM ([1]; read-out: SDH enzymatic inhibition, Inhibition (%) 8 µM)?
A: 81%

Q: What about the inhibition at 50 µg/mL [2] of the same compound?
A: 100%

Q: And the inhibition at 50 µg/mL [3]?
A: 100%
